“And” between values parts separate entries of the source, which are not always exact repeats. Equal values may be shown once. Read-outs that look alike come from different tables or passages of the source.
Experiments:
[1] = 19F NMR monitoring of reaction with glutathione; assay type: physicochemical; settings: 100 μM, 10 equivalents of glutathione, 37 °C, 15 hours
Method in brief: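 Samples were in 100 mM HEPES pH 7.2, 150 mM NaCl, with 10% […] and 1% DMSO final. Test compound at 100 μM was incubated with 10 equivalents of glutathione for 15 hours at 37°C. ¹⁹F NMR spectra were recorded at 37°C on a 600 MHz spectrometer with a room-temperature H(F)CN probe.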

[2] = tested on: AR230^R cells; assay: Phenotypic screening / cytotoxicity in TKI-resistant CML cell line AR230^R; assay type: cell-based; settings: for IC50: read-out: IC50 AR230^R
[3] = target: T1, STAT3 (Homo sapiens, UniProt P40763); assay: Competitive fluorescence polarization; assay type: binding
Method in brief: (§1)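 Competitive binding assay in which the test compound displaces a fluoresceinated peptide from the SH2 domain, read by fluorescence polarization. IC50 is reported with a 95% confidence interval, and Ki is reported alongside it.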

[4] = tested on: pSTAT3 / STAT3 in AR230^R cells; assay type: cell-based; settings: 10 μM, 2 hours pre-treatment, IL-6 and IFN stimulation
[5] = Metabolic stability in CD-1 mouse hepatocytes; assay type: in vitro ADME
Method in brief: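 CD-1 mouse hepatocytes were incubated with the test compound for 120 min. Remaining parent compound was quantified by LC-MS/MS at regular time points to assess metabolic degradation.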

[6] = Plasma protein binding; assay type: in vitro ADME; settings: CD-1 mice plasma, dialysis 6 hours, 37°C
Method in brief: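 Plasma protein isolated from CD-1 mice was spiked with the test compound and dialysed against PBS for 6 hours at 37°C under 5% CO₂. Plasma and buffer compartments were both analysed to give the percentage of free compound. Ketoconazole was the positive control.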

[7] = target: T2, STAT1 (Homo sapiens, UniProt P42224); assay: Competitive fluorescence polarization; assay type: binding
T2 sequence (P42224 1-750): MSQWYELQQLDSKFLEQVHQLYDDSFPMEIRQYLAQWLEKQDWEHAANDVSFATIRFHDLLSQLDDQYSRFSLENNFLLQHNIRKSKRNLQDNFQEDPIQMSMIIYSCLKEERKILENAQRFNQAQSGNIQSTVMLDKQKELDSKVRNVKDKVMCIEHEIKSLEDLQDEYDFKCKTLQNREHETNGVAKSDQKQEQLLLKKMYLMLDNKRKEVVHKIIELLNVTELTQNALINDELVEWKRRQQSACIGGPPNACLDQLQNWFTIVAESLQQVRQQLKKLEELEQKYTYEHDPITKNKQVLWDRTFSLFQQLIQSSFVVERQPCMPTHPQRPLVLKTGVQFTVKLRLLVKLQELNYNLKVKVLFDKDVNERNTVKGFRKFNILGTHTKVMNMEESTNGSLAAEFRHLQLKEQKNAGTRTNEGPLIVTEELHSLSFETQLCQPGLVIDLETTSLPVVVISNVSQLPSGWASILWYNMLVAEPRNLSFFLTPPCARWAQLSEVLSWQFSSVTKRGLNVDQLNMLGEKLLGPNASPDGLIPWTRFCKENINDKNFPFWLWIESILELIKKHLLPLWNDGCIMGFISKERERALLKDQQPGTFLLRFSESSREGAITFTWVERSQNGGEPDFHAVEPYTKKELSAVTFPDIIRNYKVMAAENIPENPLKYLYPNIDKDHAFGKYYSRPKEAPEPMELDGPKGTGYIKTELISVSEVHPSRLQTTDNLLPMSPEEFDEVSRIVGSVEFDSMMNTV
Method in brief: as §1

[8] = tested on: AR230 cells; assay: Phenotypic screening / cytotoxicity in CML cell line AR230; assay type: cell-based; settings: read-out: IC50 AR230
[9] = target: T1, STAT3; assay: 19F NMR examination of binding to STAT3; settings: 100 μM compound with STAT3, 37 °C, 1 hour
[10] = In vivo bioavailability / plasma pharmacokinetics, IP injection; design: species or system CD-1 mice
Method in brief: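 CD-1 mice received 20 mg/kg IP in 10% DMA, 65% PEG 400, 25% saline. Parent compound in plasma was measured to give concentration–time profiles. In one study, a cohort of 3 mice was sampled at 15, 30, 60, 90, 180 and 360 min post-dose, and plasma was analysed for parent compound by LC-MS.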

T1 sequence (P40763 whole entry, species assumed, the tested form may be a part): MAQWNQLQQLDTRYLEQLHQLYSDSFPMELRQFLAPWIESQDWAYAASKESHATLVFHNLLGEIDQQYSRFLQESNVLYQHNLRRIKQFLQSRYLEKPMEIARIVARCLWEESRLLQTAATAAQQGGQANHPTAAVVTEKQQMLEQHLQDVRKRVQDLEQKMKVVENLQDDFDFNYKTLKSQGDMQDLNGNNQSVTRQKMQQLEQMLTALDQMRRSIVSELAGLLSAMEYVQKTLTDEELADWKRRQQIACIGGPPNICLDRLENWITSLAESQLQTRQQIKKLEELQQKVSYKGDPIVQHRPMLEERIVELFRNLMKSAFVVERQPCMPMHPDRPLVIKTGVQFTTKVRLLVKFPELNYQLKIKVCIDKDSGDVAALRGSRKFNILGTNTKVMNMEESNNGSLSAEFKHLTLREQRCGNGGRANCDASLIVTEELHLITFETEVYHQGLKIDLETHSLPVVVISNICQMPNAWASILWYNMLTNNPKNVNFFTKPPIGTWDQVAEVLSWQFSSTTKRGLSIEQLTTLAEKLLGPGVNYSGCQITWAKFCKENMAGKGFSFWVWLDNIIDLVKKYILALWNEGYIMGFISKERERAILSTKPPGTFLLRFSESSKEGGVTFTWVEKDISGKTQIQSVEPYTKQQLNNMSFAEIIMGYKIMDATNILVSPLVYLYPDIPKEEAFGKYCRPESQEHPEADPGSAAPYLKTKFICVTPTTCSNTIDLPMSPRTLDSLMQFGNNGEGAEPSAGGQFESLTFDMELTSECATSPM

Row | Structure (SMILES) | Fold Difference ([2]; Table 3, AR230 vs AR230^R) | IC50 ([2]; Table 3) | IC50 ([8]; Table 3) | IC50 ([2]; Table 4) | IC50 ([8]; Table 4) | further results
1 | CC(C)(C)c1ccc(CN(C(=O)CN(C2CC2)S(=O)(=O)c2c(F)c(F)cc(F)c2F)c2ccc(C(=O)O)cc2)cc1 [AM-1-124, 4-(N-(4-(tert-butyl)benzyl)-2-(N-cyclopropyl-2,3,5,6-tetrafluorophenylsulfonamido)acetamido)benzoic acid] |  |  |  |  |  | reaction with glutathione (19F NMR) [1]: inert to glutathione; fold improvement in selectivity vs SH-4-54 [2]: 5 fold; fold selectivity for AR230^R over AR230 cells [2]: 5.6 fold; Fold Difference ([2]; Table 5, AR230 vs AR230^R): 5.6; IC50 [2]: 4.8 µM; IC50 [3]: 30 µM; Ki ([3]; Ki STAT3, disruption of STAT3:IL-6R/gp130 peptide complex, FP): 15 µM and 15.3 µM; cytokine-induced pSTAT3 activation [4]: partially inhibited cytokine-induced pSTAT3 activation; nuclear STAT3 protein localization [4]: reduced the nuclear STAT3 protein localization; fold more resistant to metabolism than SH-4-54 [5]: ~ 4 fold; bound to mouse plasma proteins [6]: 99.7%; Ki [7]: > 250 µM; IC50 [8]: 26.9 µM; mode of interaction with STAT3 (19F NMR, fluoride ion production) [9]: non-covalent; plasma concentration for the first 120 mins ([10]; CD-1 mice, IP 20 mg/kg): above 2000 ng/mL; half-life ([10]; male, CD-1, mouse, plasma, ip, 20 mg/kg): 1.42 h
2 | CC(C)(C)c1ccc(CN(C(=O)CN(C2CC2)S(=O)(=O)c2c(F)c(F)c(F)c(F)c2F)c2ccc(C(=O)O)cc2)cc1 [DR-3-162, 4-(N-(4-(tert-butyl)benzyl)-2-((N-cyclopropyl-2,3,4,5,6-pentafluorophenyl)sulfonamido)acetamido)benzoic acid] | 4 | 0.8 µM | 3.2 µM |  |  | fold selectivity for AR230^R over AR230 cells [2]: 4 fold; fold more potent ([2]; AR230^R cells): 3 fold
3 | O=C(O)c1ccc(N(Cc2ccc(C3CCCCCC3)cc2)C(=O)CN(C2CC2)S(=O)(=O)c2c(F)c(F)c(F)c(F)c2F)cc1 [DR-3-165, 4-(N-(4-Cycloheptylbenzyl)-2-((N-cyclopropyl-2,3,4,5,6-pentafluorophenyl)sulfonamido)acetamido)benzoic acid] | 2.45 | 1.1 µM | 2.7 µM |  |  | 
4 | O=C(O)c1ccc(N(Cc2ccc(C(F)(F)F)cc2)C(=O)CN(C2CC2)S(=O)(=O)c2c(F)c(F)c(F)c(F)c2F)cc1 [DR-3-186, 4-(2-(N-cyclopropyl-2,3,4,5,6-pentafluorophenylsulfonamido)-N-(4-(trifluoromethyl)benzyl)acetamido)benzoic acid] | 1.94 |  |  |  |  | fold selectivity for AR230^R over AR230 cells [2]: < 2 fold; IC50 [2]: 0.72 µM; IC50 [8]: 1.4 µM
5 | O=C(O)c1ccc(N(Cc2ccc(F)cc2)C(=O)CN(C2CC2)S(=O)(=O)c2c(F)c(F)c(F)c(F)c2F)cc1 [PSL-3-122] | 2.03 | 3 µM | 6.1 µM |  |  | 
6 | O=C(O)c1ccc(N(Cc2ccc(C3CCCC3)cc2)C(=O)CN(C2CC2)S(=O)(=O)c2c(F)c(F)c(C(F)(F)F)c(F)c2F)cc1 [AM1-066, 4-(N-(4-Cyclopentylbenzyl)-2-((N-cyclopropyl-2,3,5,6-tetrafluoro-4-(trifluoromethyl)phenyl)sulfonamido)acetamido)benzoic acid] |  |  |  | 21.6 µM | 20.4 µM | 
7 | O=C(O)c1ccc(N(Cc2ccc(C3CCC3)cc2)C(=O)CN(C2CC2)S(=O)(=O)c2c(F)c(F)c(F)c(F)c2F)cc1 [DR-4-020, 4-(N-(4-Cyclobutylbenzyl)-2-((N-cyclopropyl-2,3,4,5,6-pentafluorophenyl)sulfonamido)acetamido)benzoic acid] | 2.05 | 4.2 µM | 8.6 µM |  |  | 
8 | O=C(O)c1ccc(N(Cc2ccc(C3CCCC3)cc2)C(=O)CN(C2CC2)S(=O)(=O)c2ccc(F)cn2)cc1 [AM1-117, 4-(N-(4-Cyclopentylbenzyl)-2-((N-cyclopropyl-5-fluoropyridine)-2-sulfonamido)acetamido)benzoic acid] |  |  |  | > 32 µM | > 32 µM | 
9 | CC(C)(C)c1ccc(CN(C(=O)CN(C2CC2)S(=O)(=O)c2ccc(F)cc2)c2ccc(C(=O)O)cc2)cc1 [AES1-094, 4-(N-(4-(tert-butyl)benzyl)-2-((N-cyclopropyl-4-fluorophenyl)sulfonamido)acetamido)benzoic acid] |  |  |  | 10.6 µM | > 32 µM | 
10 | O=C(O)c1ccc(N(Cc2ccc(C3CCCC3)cc2)C(=O)CNS(=O)(=O)c2c(F)c(F)c(F)c(F)c2F)cc1 [DR-3-111, 4-(N-(4-Cyclopentylbenzyl)-2-((perfluorophenyl)sulfonamido)acetamido)benzoic acid] |  |  |  |  |  | fold reduction in activity vs SH-4-54 ([2]; AR230^R cells): ~5 fold; IC50 [2]: 15.6 µM; IC50 [8]: 11.4 µM
11 | O=C(O)c1ccc(N(Cc2ccc(C3CCCC3)cc2)C(=O)CN(C2CC2)S(=O)(=O)c2ccccn2)cc1 [RG1-085, 4-(N-(4-Cyclopentylbenzyl)-2-(N-cyclopropylpyridine-2-sulfonamido)acetamido)benzoic acid] |  |  |  |  |  | IC50 [2]: > 32 µM; IC50 [8]: > 32 µM
12 | O=C(O)c1ccc(N(Cc2ccccc2)C(=O)CN(C2CC2)S(=O)(=O)c2c(F)c(F)c(F)c(F)c2F)cc1 [PSL-3-115] | 2.26 | 2.3 µM | 5.2 µM |  |  | 
13 | O=C(O)c1ccc(N(Cc2ccc(C3CCCC3)cc2)C(=O)CN(C2CC2)S(=O)(=O)c2c(F)c(F)c(Cl)c(F)c2F)cc1 [AM1-112, 4-(N-(4-Cyclopentylbenzyl)-2-((N-cyclopropyl-2,3,5,6-tetrafluoro-4-chlorophenyl)sulfonamido)acetamido)benzoic acid] |  |  |  | 30.7 µM | > 32 µM | 
14 | O=C(O)c1ccc(N(Cc2ccc(C3CCCC3)cc2)C(=O)CN(C2CC2)S(=O)(=O)c2c(F)c(F)cc(F)c2F)cc1 [AM1-020, 4-(N-(4-Cyclopentylbenzyl)-2-((N-cyclopropyl-2,3,5,6-tetrafluorophenyl)sulfonamido)acetamido)benzoic acid] |  |  |  | 13.1 µM | > 32 µM | 

From PMC4963206 (ChemMedChem, 2016)
